Experimental findings from the RNAGym collection of RNA variant scans (doi:10.1002/anie.201605470) are described below.

To fix the notation:
B1: Osa-1-4 twister ribozyme (parent)
chain: CCGCCUAACACUGCCAAUGCCGGUCCCAAGCCCGGAUAAAAGUGGAGGGGGCGG

In the series the parent is B1. The series can be described thus: self-cleavage, relative activity (ratio to wild type); higher = more cleavage; co-transcriptional. The method, boiled down: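 A DNA template for a 54-nucleotide Oryza sativa twister ribozyme was synthesised with 97 % wild-type base and 1 % of each other base at the 48 positions downstream of the cleavage site. It was transcribed in vitro for 2 h at 37 °C, allowing co-transcriptional self-cleavage, then reverse-transcribed with a template-switching oligonucleotide, PCR-amplified and deep-sequenced. Cleavage status was scored from reads with or without upstream sequence. Relative activity is fraction cleaved normalised to wild type.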
G47U G54U: the self-cleavage came to 0.46.
With G48C U12A, the self-cleavage stood at 0.07.
As for G48C U12G, the self-cleavage worked out at 0.07.
For the variant G48C U12C, the self-cleavage turned out to be 0.05.
With G47A U12A, the self-cleavage was determined as 0.08.
Take G47A U12G: the self-cleavage amounted to 0.06.
On to G47A U12C, for which the self-cleavage worked out at 0.07.
The same measure for G48C G51C: 0.04.
The figure for G48C G51U is 0.06; for G48C G51A it is 0.11; for G49C G50C it is 0.17.
G49C G50U: the self-cleavage was 0.14.
As to G49C G50A, the self-cleavage was 0.2.
The figure for A46U G50C is 0.07; for A46U G50A it is 0.08; for A46U G50U it is 0.09.
The same measure for G48C G54A: 0.11; for G48C G54C: 0.1.
In the case of G48C G54U, the self-cleavage is 0.2.
On to G49A G54A, for which the self-cleavage is 0.15.
In the case of G49A G54U, the self-cleavage amounted to 0.39.
Turning to G49A G54C, the self-cleavage was found to be 0.11.
As for G47A G48A, the self-cleavage is 0.08.
Turning to G47A G48C, the self-cleavage came to 0.04.
In the case of G47A G48U, the self-cleavage came to 0.04.
With G48U G50C, the self-cleavage came out at 0.07.
Turning to G48U G50A, the self-cleavage was found to be 0.21.
Regarding G48U G50U, the self-cleavage stood at 0.07.
Turning to G49U G50A, the self-cleavage is 0.5.
Regarding A46U U37C, the self-cleavage worked out at 0.09.
Consider A46U U37G, for which the self-cleavage was 0.11.
Turning to A46U U37A, the self-cleavage stood at 0.05.
With G47C G48A, the self-cleavage came out at 0.04.
Regarding G47C G48U, the self-cleavage was determined as 0.03.
As for G47C G48C, the self-cleavage turned out to be 0.05.
As for G47C G50C, the self-cleavage was 0.08.
Regarding G47C G50A, the self-cleavage stood at 0.13.
For the variant G47C G50U, the self-cleavage came to 0.07.
With A46U G47U, the self-cleavage stood at 0.05.
In the case of A46U G47C, the self-cleavage came out at 0.04.
Consider A46U G47A, for which the self-cleavage turned out to be 0.06.
The same measure for G47A G51C: 0.05; for G47A G51U: 0.09; for G47A G51A: 0.12.
Turning to A46U G44U, the self-cleavage was 0.07.
With A46U G44A, the self-cleavage came out at 0.07.
Take A46U G44C: the self-cleavage amounted to 0.06.
The figure for A46U G54U is 0.17; for A46U G54C it is 0.08.
With A46U G54A, the self-cleavage stood at 0.08.
The figure for G49C U12A is 0.08.
Take G49C U12C: the self-cleavage is 0.04.
With G49C U12G, the self-cleavage turned out to be 0.06.
With G48U G51A, the self-cleavage turned out to be 0.11.
Consider G48U G51C, for which the self-cleavage is 0.04.
The same measure for G48U G51U: 0.07; for G47A G54U: 0.34; for G47A G54A: 0.18.
For the variant G47A G54C, the self-cleavage was 0.15.
Consider G47U G50A, for which the self-cleavage came out at 0.19.
In the case of G47U G50U, the self-cleavage amounted to 0.1.
Consider G47U G50C, for which the self-cleavage turned out to be 0.07.
For the variant G47A U24C, the self-cleavage turned out to be 0.04.
Regarding G47A U24A, the self-cleavage was 0.04.
The figure for G47A U24G is 0.02; for A46U U18A it is 0.05; for A46U U18C it is 0.08.
As to A46U U18G, the self-cleavage was determined as 0.09.
Consider A46U G35U, for which the self-cleavage amounted to 0.09.
With A46U G35A, the self-cleavage amounted to 0.07.
The same measure for A46U G35C: 0.05; for A46U C27G: 0.03.
Take A46U C27A: the self-cleavage came out at 0.04.
Take A46U C27U: the self-cleavage was 0.06.
Take G49C G54U: the self-cleavage was 0.08.
In the case of G49C G54A, the self-cleavage was found to be 0.06.
For G49C G54C, the self-cleavage was 0.05.
The figure for G48A U43G is 0.06; for G48A U43C it is 0.06; for G48A U43A it is 0.06.
In the case of G48C U37A, the self-cleavage was determined as 0.08.
With G48C U37C, the self-cleavage came to 0.1.
The same measure for G48C U37G: 0.16; for G47C U12A: 0.06.
In the case of G47C U12G, the self-cleavage turned out to be 0.06.
As for G47C U12C, the self-cleavage was 0.05.
For the variant G49A U37C, the self-cleavage came to 0.19.
As for G49A U37G, the self-cleavage amounted to 0.27.
Regarding G49A U37A, the self-cleavage was determined as 0.13.
Consider A46U G13U, for which the self-cleavage was 0.01.
Turning to A46U G13A, the self-cleavage amounted to 0.03.
The same measure for A46U G13C: 0.02.
Regarding A46U C31U, the self-cleavage amounted to 0.04.
Take A46U C31A: the self-cleavage came to 0.02.
For A46U C31G, the self-cleavage was determined as 0.04.
As for G47U G48C, the self-cleavage is 0.05.
For G47U G48U, the self-cleavage stood at 0.05.
The same measure for G47U G48A: 0.04; for G48C G53A: 0.09; for G48C G53C: 0.05.
As for G48C G53U, the self-cleavage came to 0.07.
The same measure for G47C U37A: 0.09.
As to G47C U37C, the self-cleavage is 0.15.
Turning to G47C U37G, the self-cleavage came out at 0.21.
With A46U G48A, the self-cleavage is 0.03.
The figure for A46U G48C is 0.04; for A46U G48U it is 0.03; for G49A U24A it is 0.05.
The figure for G49A U24C is 0.05.
Regarding G49A U24G, the self-cleavage was 0.01.
Consider G49C U43A, for which the self-cleavage is 0.08.
Consider G49C U43G, for which the self-cleavage was 0.04.
Take G49C U43C: the self-cleavage is 0.1.
For the variant G47U G51A, the self-cleavage was 0.09.
On to G47U G51C, for which the self-cleavage came out at 0.05.
In the case of G47U G51U, the self-cleavage was determined as 0.08.
For the variant G47U U18C, the self-cleavage amounted to 0.24.
The same measure for G47U U18A: 0.28; for G47U U18G: 0.57.
Consider A46U U12C, for which the self-cleavage is 0.06.
With A46U U12G, the self-cleavage came to 0.07.
The same measure for A46U U12A: 0.07; for G47U G49A: 0.05.
Take G47U G49U: the self-cleavage came to 0.05.
In the case of G47U G49C, the self-cleavage worked out at 0.04.
Turning to G48C U18C, the self-cleavage came out at 0.1.
The figure for G48C U18G is 0.1; for G48C U18A it is 0.09; for G49A U12C it is 0.05.
Turning to G49A U12A, the self-cleavage was 0.08.
On to G49A U12G, for which the self-cleavage came to 0.06.
The figure for G49A G50A is 0.27; for G49A G50U it is 0.23; for G49A G50C it is 0.22.
Consider G48A U24G, for which the self-cleavage is 0.01.
With G48A U24C, the self-cleavage is 0.04.
In the case of G48A U24A, the self-cleavage is 0.05.
For G48U U43G, the self-cleavage turned out to be 0.04.
For the variant G48U U43C, the self-cleavage worked out at 0.05.
Regarding G48U U43A, the self-cleavage amounted to 0.05.
The same measure for G48U G54U: 0.34.
G48U G54A: the self-cleavage came out at 0.11.
The same measure for G48U G54C: 0.1; for G47C G54C: 0.13.
G47C G54A: the self-cleavage was 0.14.
On to G47C G54U, for which the self-cleavage came out at 0.24.
In the case of G47C G51A, the self-cleavage came to 0.09.
Consider G47C G51U, for which the self-cleavage came out at 0.05.
In the case of G47C G51C, the self-cleavage was found to be 0.05.
Take A46U C32A: the self-cleavage is 0.03.
With A46U C32U, the self-cleavage was determined as 0.05.
With A46U C32G, the self-cleavage is 0.05.
Turning to G48U U18C, the self-cleavage stood at 0.08.
The same measure for G48U U18G: 0.13; for G48U U18A: 0.07; for A46U G49A: 0.04.
A46U G49C: the self-cleavage turned out to be 0.04.
Take A46U G49U: the self-cleavage is 0.05.
G47C: the self-cleavage turned out to be 0.17.
For the variant G47A, the self-cleavage is 0.51.
G47U: the self-cleavage came out at 0.42.
The figure for G49C is 0.07.
Consider G49U, for which the self-cleavage was 0.23.
Take G49A: the self-cleavage is 0.26.
As for A46U G42C, the self-cleavage stood at 0.06.
With A46U G42A, the self-cleavage worked out at 0.08.
With A46U G42U, the self-cleavage was determined as 0.03.
